Measurements taken from article PMC10787258 (Current Research in Toxicology, 2023).
“Also recorded” adds a separate entry of the source.

Key:
[1] = target: T1, human sodium iodide symporter (NIS) (Homo sapiens, UniProt Q92911); test: hNIS-HEK293T-EPA radioactive iodide uptake; type: cell-based
T1 sequence (Q92911 1-643): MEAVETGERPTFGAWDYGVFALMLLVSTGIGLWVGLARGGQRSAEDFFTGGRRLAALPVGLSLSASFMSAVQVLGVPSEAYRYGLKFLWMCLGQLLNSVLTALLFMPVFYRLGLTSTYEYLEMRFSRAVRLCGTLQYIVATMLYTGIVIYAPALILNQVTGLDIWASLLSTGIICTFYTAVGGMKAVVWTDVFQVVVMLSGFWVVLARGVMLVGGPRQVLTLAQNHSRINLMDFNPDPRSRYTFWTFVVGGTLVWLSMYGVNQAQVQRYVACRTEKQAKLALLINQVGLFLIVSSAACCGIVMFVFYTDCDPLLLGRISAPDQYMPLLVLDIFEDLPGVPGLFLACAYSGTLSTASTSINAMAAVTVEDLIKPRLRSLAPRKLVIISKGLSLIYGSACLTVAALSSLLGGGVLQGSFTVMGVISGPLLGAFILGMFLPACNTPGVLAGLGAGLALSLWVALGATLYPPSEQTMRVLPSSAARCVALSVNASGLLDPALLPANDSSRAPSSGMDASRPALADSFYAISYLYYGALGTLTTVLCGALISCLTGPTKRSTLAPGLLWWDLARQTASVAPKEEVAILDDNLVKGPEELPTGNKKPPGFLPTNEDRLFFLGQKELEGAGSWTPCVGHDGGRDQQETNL

[2] = system: juvenile male and female Sprague-Dawley rats; test: Four-day oral exposure, serum thyroid hormones; type: in vivo, rat
Outline: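 Weanling Sprague-Dawley rats arrived PND21 and were fed AIN-93 diet (iodide 225 ng/g). Groups were weight-ranked, n = 6 per sex per dose. Daily oral gavage PND 27–30 at 0, 125, 250 or 500 mg/kg in 1 % methyl cellulose suspension, adjusted to daily body weight. Decapitation ~2 hr after 4th dose. Trunk serum total T4/T3 by RIA kits (LOD 1.24, 0.50 ng/ml). One-way ANOVA, Dunnett's; mean ± SEM.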

hNIS-HEK293T-EPA cells = conditions: any concentration tested up to 100 μM; ref Buckalew et al., 2020; cited from earlier work
liver = conditions: 98 % pure technical grade, up to 73 mg/kg; ref U.S. EPA, 2021; cited from earlier work
[3] = system: juvenile male Sprague-Dawley rats; test: Eight-day oral exposure, serum thyroid hormones, TSH and thyroid weight; type: in vivo, rat
FRTL-5 cells = conditions: any concentration tested up to 100 μM; ref Buckalew et al., 2020; cited from earlier work
thyroid peroxidase = conditions: ToxCast in vitro; ref Paul Friedman et al., 2016; cited from earlier work
thyroid cancer = conditions: human epidemiology, California; ref Omidakhsh et al., 2022; cited from earlier work
mouse and rabbit = mouse and rabbit studies; ref U.S. EPA, 2021; cited from earlier work
deiodinase = conditions: ToxCast in vitro; ref Olker et al., 2019; cited from earlier work
[4] = cited from earlier work
[5] = Body weight, percent growth and general toxicity in 4- and 8-day studies; type: in vivo, rat
[6] = Oxyfluorfen quantitation in serum and thyroid gland; type: in vivo, rat
Outline: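 Serum came from 4-day gavage (0–500 mg/kg) and male 8-day gavage (PND27–34, 0–62.5 mg/kg); thyroids came from 8-day rats. Serum (60 µL) was spiked with d5-labelled internal standard, equilibrated 30 min at room temperature, then protein-precipitated with acetonitrile. LC/MS/MS used positive ESI in MRM mode with isotope dilution and serum-matched calibration (2.5–5000 ng/ml). LOQ 25 ng/mL serum, 2.5 ng/g thyroid; results below LOQ reported ND.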

[7] = higher purity (>98 %) oxyfluorfen; ref RED 2002; 2019; cited from earlier work
[8] = 8 days oral, any treatment group (0.8125 to 62.5 mg/kg)

**Q.** Which IC50 [1] does the source give for `CCOc1cc(Oc2ccc(C(F)(F)F)cc2Cl)ccc1[N+](=O)[O-]` [oxyfluorfen, 2-chloro-1-(3-ethoxy-4-nitrophenoxy)-4(trifluoromethyl)benzene] here?
**A.** 2000 nM

**Q.** And the “Decrease in serum T3” value ([2]; female, 4 days oral, 125 mg/kg)?
**A.** 18%

**Q.** And the “Decrease in serum T4” value ([2]; female, 4 days oral, 125 mg/kg)?
**A.** ~55%

**Q.** What about the “Serum T3 vs control” value ([2]; female, 4 days oral, 125 mg/kg) of the same compound?
**A.** significantly suppressed

**Q.** What about the “Serum T3 vs control” value ([2]; female, 4 days oral, 250 mg/kg) of the same compound?
**A.** not significantly suppressed

**Q.** And the “Serum T3 vs control” value ([2]; female, 4 days oral, 500 mg/kg)?
**A.** significantly suppressed

**Q.** What about the “Total serum thyroxine (T4)” value ([2]; male and female, 4 days, all doses (125, 250, 500 mg/kg/day)) of the same compound?
**A.** suppressed

**Q.** And the “Decrease in serum T3” value ([2]; male, 4 days oral, 125 mg/kg)?
**A.** 35%

**Q.** And the “Decrease in serum T4” value ([2]; male, 4 days oral, 125 mg/kg)?
**A.** 68%

**Q.** And the “Suppression of serum T3” value ([2]; male, 4 days oral, 125 to 500 mg/kg)?
**A.** approximately 30%

**Q.** And the “Suppression of serum T4” value ([2]; male, 4 days oral, all doses (125, 250, 500 mg/kg))?
**A.** 70%

**Q.** And the Cytotoxicity (hNIS-HEK293T-EPA cells)?
**A.** no observed cytotoxicity; also recorded: no confounding cytotoxicity

**Q.** And the Liver tumor incidence (liver)?
**A.** has not shown liver tumor incidence

**Q.** What about the “LOEL for suppression of serum T4” value ([3]; 8-day daily oral exposure) of the same compound?
**A.** 3.25 mg/kg

**Q.** What about the “NOEL for serum T4” value ([3]; 8-day daily oral exposure) of the same compound?
**A.** 1.625 mg/kg

**Q.** And the “LOEL for suppression of serum T3” value ([3]; 8-day oral exposure)?
**A.** 62.5 mg/kg/day

**Q.** And the “LOEL for suppression of serum T4” value ([3]; 8-day oral exposure)?
**A.** 3.25 mg/kg/day

**Q.** And the “Serum T3 vs control” value ([3]; 8 days oral, 62.5 mg/kg)?
**A.** significantly suppressed

**Q.** What about the “Serum T3 vs control” value ([3]; 8 days oral, 15 and 31.25 mg/kg) of the same compound?
**A.** non-significant decrease

**Q.** What about the “Serum TSH” value [3, 8] of the same compound?
**A.** no significant differences; also recorded: No significant effects; also recorded: no significant changes

**Q.** And the Thyroid weight [3, 8]?
**A.** No changes; also recorded: no significant differences

**Q.** What about the Cytotoxicity (FRTL-5 cells) of the same compound?
**A.** no observed cytotoxicity; also recorded: no confounding cytotoxicity

**Q.** What about the “Activity in thyroid peroxidase inhibition assay” value (thyroid peroxidase) of the same compound?
**A.** no reported thyroid activity

**Q.** What about the “Association with the occurrence of thyroid cancer” value (thyroid cancer) of the same compound?
**A.** increased odds ratio

**Q.** What about the “Current guideline NOELs and LOELs” value (mouse and rabbit) of the same compound?
**A.** 33 mg/kg

**Q.** What about the “Activity in deiodinase inhibition assay” value (deiodinase) of the same compound?
**A.** no reported thyroid activity

**Q.** And the “Tissues with the highest levels of oxyfluorfen” value ([4]; following acute exposure, ref U.S. EPA, 2019)?
**A.** lung, thyroid, liver, ovaries, kidneys, adrenals and fat

**Q.** And the Half-life ([4]; in the rat, ref 2002 RED)?
**A.** approximately 30 h

**Q.** What about the “Final body weight or percent growth” value ([5]; 4- or 8-day treatment, any dose, male or female) of the same compound?
**A.** did not significantly affect

**Q.** And the “Visible signs of toxicity” value ([5]; daily observations, all treated animals)?
**A.** no visible signs of toxicity

**Q.** And the Serum oxyfluorfen detection ([6]; all treated serum samples, 4- and 8-day studies)?
**A.** detected

**Q.** What about the Kp at 8 days ([6]; male, Sprague-Dawley, rat, thyroid gland / serum, oral, 62.5 mg/kg) of the same compound?
**A.** 2 to 3

**Q.** And the “Acute oral, dermal, and inhalation toxicity” value [7]?
**A.** low oral toxicity
